Results on eleven compounds are retold here after ChEMBL document CHEMBL1148112, “Inhibition of tumor-promoting effects by poricoic acids G and H and other lanostane-type triterpenes and cytotoxic activity of poricoic acids A and G from Poria cocos” (J Nat Prod, 2002).

Data set [1] has as its system Raji. Description: Inhibition of 12-O-tetradecanoylphorbol-13-acetate induced EBV-early antigen activation in human Raji cells assessed as EA activation at 10 molar ratio after 48 hrs by indirect immunofluorescence method relative to TPA. The data set is classed as cell-based. The settings on record: human gammaherpesvirus 4. In short, it runs like this:
(§1)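 Raji cells (EBV genome-carrying, nonproducer) at 1 × 10^6/mL in 10% FBS RPMI 1640, incubated 37 °C for 48 h with n-butyric acid (4 mM) plus 32 pmol TPA (20 ng/mL), compound added in DMSO. EA-positive cells detected by indirect immunofluorescence using NPC patient sera; at least 500 cells counted, run twice, expressed relative to butyric acid + TPA control.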

For data set [2], the system named is Raji. Description: Inhibition of 12-O-tetradecanoylphorbol-13-acetate induced EBV-early antigen activation in human Raji cells assessed as EA activation at 500 molar ratio after 48 hrs by indirect immunofluorescence method relative to TPA. The arrangement: scale not given: the % may be the effect or the level left. The settings on record: human gammaherpesvirus 4. The data set is classed as cell-based. The method in brief:
as §1

Data set [3] relates to Raji. Nature of the data set: Inhibition of 12-O-tetradecanoylphorbol-13-acetate induced EBV-early antigen activation in human Raji cells assessed as EA activation at 100 molar ratio after 48 hrs by indirect immunofluorescence method relative to TPA. Particulars: human gammaherpesvirus 4. The data set is classed as cell-based. The method in brief: as §1
The nature of data set [4]: Cytotoxicity against human Raji cells assessed as cell viability at 1000 molar ratio. The data set is classed as cell-based. Particulars: read-out: Activity.
For data set [5], the system named is Raji. Description: Inhibition of 12-O-tetradecanoylphorbol-13-acetate induced EBV-early antigen activation in human Raji cells assessed as EA activation at 1000 molar ratio after 48 hrs by indirect immunofluorescence method relative to TPA. The data set is classed as cell-based. Further details: scale not given: the % may be the effect or the level left. The settings on record: human gammaherpesvirus 4. The method in brief: as §1

A short description of data set [6]: Growth inhibition of human NCI60 cells after 48 hrs by sulforhodamine B assay. The data set is classed as functional. Particulars: NCI60, 48 h. In short, it runs like this: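 NCI 60-cell panel (lung, colon, melanoma, renal, ovarian, brain, leukemia), continuous 48 h exposure, at least five 10-fold dilutions from a top concentration of 10^-4 M; cell growth estimated by sulforhodamine B protein staining.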
(Sulforhodamine B stains cellular protein and so reports cell mass.)

As to `C=C(CC[C@@H](C(=O)O)[C@H]1[C@H](O)C[C@@]2(C)C3=CC[C@H]4C(C)(C)[C@H](O)CC[C@]4(C)C3=CC[C@]12C)C(C)C`, in the data set with Raji [1], the EA activation relative to TPA control was 93.8%. Moreover, the Activity in the data set with Raji [2] came to 25.5%; in the data set with Raji [5] it was 0%. For the same compound, the Remaining EA activation relative to TPA control in the data set with Raji [3] was determined as 67%. In addition, the viability at 1000 molar ratio in data set [4] came to 70%.

Regarding `C=C(CC[C@@H](C(=O)O)[C@H]1[C@H](O)C[C@@]2(C)C3=CC[C@H]4C(C)(C)[C@H](O)CC[C@]4(C)C3=CC[C@]12C)C(C)(C)O`, the EA activation relative to TPA control in the data set with Raji [1] worked out at 79.4%. Further, the values for the Activity with Raji [2] and with Raji [5] were 13.2% and 0%, respectively. Moreover, the Remaining EA activation relative to TPA control with Raji [3] was 51.6%. Also, in data set [4], the viability at 1000 molar ratio turned out to be 70%.

With `CC1=C(/C=C/C(C)=C/C=C/C(C)=C/C=C/C=C(C)/C=C/C=C(C)/C=C/C2=C(C)CCCC2(C)C)C(C)(C)CCC1`, the EA activation relative to TPA control with Raji [1] was 100%. Further, the Activity with Raji [5] stood at 8.6%.

Consider `C=C(CC[C@@H](C(=O)O)[C@H]1[C@H](O)C[C@@]2(C)C3=CC[C@H]4C(C)(C)[C@@H](O)CC[C@]4(C)C3=CC[C@]12C)C(C)C` [DEHYDROTUMULOSIC ACID], for which the EA activation relative to TPA control in the data set with Raji [1] worked out at 90.5%. Besides, the results for the Activity in the data set with Raji [2] and in the data set with Raji [5] were 22.7% and 0%, respectively. For the same compound, the Remaining EA activation relative to TPA control in the data set on Raji [3] is 64.9%. Further, the viability at 1000 molar ratio in data set [4] came out at 70%.

Consider `COC(=O)[C@]1(C)CCC[C@]2(C)c3ccc(C(C)C)cc3CC[C@@H]12` [METHYL DEHYDROABIETATE], for which, in the data set with Raji [1], the EA activation relative to TPA control worked out at 91.6%. Moreover, the figures for the Activity in the data set with Raji [2] and in the data set on Raji [5] were 23.2% and 0%, respectively. In addition, in the data set with Raji [3], the Remaining EA activation relative to TPA control was 68.3%. For the same compound, in data set [4], the viability at 1000 molar ratio was 60%.

Regarding `C=C(CC[C@@H](C(=O)O)[C@H]1[C@H](O)C[C@@]2(C)C3=CC[C@H]4C(C)(C)C(=O)CC[C@]4(C)C3=CC[C@]12C)C(C)C` [POLYPORENIC ACID B], the EA activation relative to TPA control in the data set with Raji [1] stood at 92.6%. Further, the Activity in the data set on Raji [2] was 26.3%; in the data set on Raji [5] it was 0%. The Remaining EA activation relative to TPA control in the data set on Raji [3] came out at 68.7%. Also, the viability at 1000 molar ratio in data set [4] turned out to be 70%.

Regarding `C=C(CC[C@@H](C(=O)O)[C@H]1[C@H](O)C[C@@]2(C)C3=CC[C@@H](C(=C)C)[C@](C)(CCC(=O)O)C3=CC[C@]12C)C(C)C` [PORICOIC ACID A], the EA activation relative to TPA control in the data set on Raji [1] came out at 83.8%. The Activity came out at 18.5% in the data set with Raji [2] and 0% with Raji [5]. In addition, the GI50 (as a rule, the concentration giving 50% growth inhibition) in data set [6] was determined as 15 µM. Also, the Remaining EA activation relative to TPA control in the data set with Raji [3] was determined as 58.9%. Besides, in data set [4], the viability at 1000 molar ratio was determined as 70%.

Take `C=C(C)[C@@H]1CC=C2C(=CC[C@]3(C)[C@@H]([C@@H](CCC=C(C)C)C(=O)O)[C@H](O)C[C@@]23C)[C@@]1(C)CCC(=O)O` [PORICOIC ACID B]: the EA activation relative to TPA control in the data set with Raji [1] was found to be 80.7%. Also, the Activity in the data set with Raji [2] amounted to 14.3%; with Raji [5], 0%. The Remaining EA activation relative to TPA control with Raji [3] was 54%. In addition, the viability at 1000 molar ratio in data set [4] is 70%.

Turning to `C=C(C)[C@@H]1CCC2=C(CC[C@]3(C)[C@@H]([C@@H](CCC=C(C)C)C(=O)O)[C@H](O)C[C@@]23C)[C@@]1(C)CCC(=O)O` [PORICOIC ACID G], the EA activation relative to TPA control in the data set on Raji [1] was 82.8%. Besides, the Activity in the data set with Raji [2] worked out at 16%; with Raji [5] it was 0%. The Remaining EA activation relative to TPA control with Raji [3] was 55.9%. Further, in data set [4], the viability at 1000 molar ratio was determined as 70%.

With `C=C(CC[C@@H](C(=O)O)[C@H]1[C@H](O)C[C@@]2(C)C3=C(CC[C@]12C)[C@@](C)(CCC(=O)O)[C@H](C(=C)C)CC3)C(C)C` [PORICOIC ACID H], the EA activation relative to TPA control with Raji [1] came to 80.8%. Further, the Activity in the data set with Raji [2] turned out to be 15.7%; in the data set on Raji [5], 0%. Moreover, in the data set on Raji [3], the Remaining EA activation relative to TPA control amounted to 53.8%. In data set [4], the viability at 1000 molar ratio amounted to 70%.

Take `C=C(CC[C@@H](C(=O)O)[C@H]1[C@H](O)C[C@@]2(C)C3=C(CC[C@]12C)[C@@]1(C)CC[C@H](O)C(C)(C)[C@@H]1CC3)C(C)C` [TUMULOSIC ACID]: the EA activation relative to TPA control in the data set on Raji [1] was found to be 90.5%. The Activity in the data set with Raji [2] was determined as 22.7%; with Raji [5], 0%. In the data set with Raji [3], the Remaining EA activation relative to TPA control was 64.9%. Besides, the viability at 1000 molar ratio in data set [4] stood at 70%.
